ChEMBL document CHEMBL4732197, “Identification of novel potent HIV-1 inhibitors by exploiting the tolerant regions of the NNRTIs binding pocket” (Eur J Med Chem, 2021)
Converted amounts (≈) assume the structure as drawn.

How the values were obtained:
[1] = Inhibition of reverse transcriptase RES056 mutant in HIV-1 infected in human MT4 cells assessed as reduction in virus-induced cytopathic effect incubated for 5 days by MTT assay; format: cell-based; conditions: Human immunodeficiency virus 1, MT4, 120 h
Method in brief: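 MT-4 cells were spun down, resuspended at 6 × 10^5 cells/mL and infected with 100–300 CCID50 of mutant HIV-1 (RES056 = K103N + Y181C). Serial 5-fold compound dilutions were tested in triplicate wells alongside mock-infected wells. After 5 days, viability was read by MTT at 540 and 690 nm using the median of three wells.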

[2] = physchem; conditions: water, pH 2
[3] = Selectivity index, ratio of CC50 for human MT4 cells to EC50 for antiviral activity against HIV IIIB; format: toxicity; conditions: read-out: Ratio CC50/EC50
Method in brief: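 SI is computed as CC50/EC50. […] Both used serial 5-fold dilutions in triplicate and were read by MTT after 5 days, taking the median absorbance of three wells.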

[4] = Cytotoxicity against human MT4 cells assessed as reduction in cell viability incubated for 5 days by MTT assay; format: cell-based; conditions: time 5 day
Method in brief: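 Mock-infected MT-4 cells at 6 × 10^5 cells/mL were given serial 5-fold compound dilutions in triplicate wells alongside the infected series. After 5 days viability was read by MTT at 540 and 690 nm, using the median of three wells.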

[5] = target: Human immunodeficiency virus type 1 reverse transcriptase (Human immunodeficiency virus 1, UniProt Q72547); experiment: Inhibition of HIV-1 reverse transcriptase assessed as inhibition of biotin-dUTP incorporation into wild type RT measured after 1 hr by ELISA
[6] = test system: Human immunodeficiency virus 1; experiment: Antiviral activity against HIV-1 3B infected in human MT4 cells assessed as reduction in virus-induced cytopathic effect incubated for 5 days by MTT assay; format: functional, organism-based; conditions: Human immunodeficiency virus 1, 3B, MT4, 120 h
Method in brief: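 MT-4 cells resuspended at 6 × 10^5 cells/mL were infected with HIV-1 stock at 100–300 CCID50. Compounds were tested in serial 5-fold dilutions in triplicate wells. Viability was read by MTT after 5 days at 540 and 690 nm, using the median of three wells.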

[7] = Solubility in water at pH 7 at 0.1 to 10 mg
[8] = physchem; conditions: water, pH 7.4
[9] = test system: reverse transcriptase Y181C mutant (HIV-1); experiment: Inhibition of reverse transcriptase Y181C mutant in HIV-1 infected in human MT4 cells assessed as reduction in virus-induced cytopathic effect incubated for 5 days by MTT assay; conditions: Human immunodeficiency virus 1, MT4, 120 h

SMILES: Cc1cc(/C=C/C#N)cc(C)c1Oc1nc(Nc2ccc(CN3CCN(S(N)(=O)=O)CC3)cc2)nc2ccsc12
- EC50 [1]: 1.91 µM
- solubility [2]: 73.1 µg/mL (≈ 127 µM)
- selectivity ratio [3]: 19000
- CC50 at 120 h [4]: 145 µM
- IC50 [5]: 0.961 µM
- EC50 [6]: 0.007 µM
- solubility [7]: 49.7 µg/mL (≈ 86.3 µM)
- solubility [8]: 39.5 µg/mL (≈ 68.6 µM)
- EC50 [9]: 0.154 µM

SMILES: Cc1cc(/C=C/C#N)cc(C)c1Oc1nc(Nc2ccc(N3CCN(S(C)(=O)=O)CC3)cc2)nc2ccsc12
- EC50 [1]: > 11.5 µM
- selectivity ratio [3]: 428
- CC50 at 120 h [4]: 11.5 µM
- IC50 [5]: 0.211 µM
- EC50 [6]: 0.027 µM
- EC50 [9]: 4.53 µM

SMILES: Cc1cc(/C=C/C#N)cc(C)c1Oc1nc(Nc2ccc(CN3CCN(S(N)(=O)=O)CC3)cc2)nc2sccc12
- EC50 [1]: 1.38 µM
- solubility [2]: 64.9 µg/mL (≈ 113 µM)
- selectivity ratio [3]: > 26900
- CC50 at 120 h [4]: > 218 µM
- IC50 [5]: 0.299 µM
- EC50 [6]: 0.008 µM
- solubility [7]: 49.3 µg/mL (≈ 85.6 µM)
- solubility [8]: 38.9 µg/mL (≈ 67.6 µM)
- EC50 [9]: 0.045 µM

SMILES: Cc1cc(/C=C/C#N)cc(C)c1Oc1nc(Nc2ccc(N3CCCC(N)C3)cc2)nc2sccc12 (stereo not given)
- selectivity ratio [3]: 10
- CC50 at 120 h [4]: 4.61 µM
- IC50 [5]: 0.956 µM
- EC50 [6]: 0.461 µM

SMILES: Cc1cc(/C=C/C#N)cc(C)c1Oc1nc(Nc2ccc(N3CCN(S(N)(=O)=O)CC3)cc2)nc2ccsc12
- EC50 [1]: > 223 µM
- selectivity ratio [3]: > 8310
- CC50 at 120 h [4]: > 223 µM
- IC50 [5]: 0.214 µM
- EC50 [6]: 0.027 µM
- EC50 [9]: 2.25 µM

SMILES: Cc1cc(/C=C/C#N)cc(C)c1Oc1nc(Nc2ccc(N3CCCC(NS(C)(=O)=O)C3)cc2)nc2sccc12 (stereo not given)
- EC50 [1]: 16.5 µM
- selectivity ratio [3]: 78
- CC50 at 120 h [4]: 112 µM
- IC50 [5]: 1.02 µM
- EC50 [6]: 1.43 µM
- EC50 [9]: 14 µM

SMILES: Cc1cc(/C=C/C#N)cc(C)c1Oc1nc(Nc2ccc(N3CCN(S(C)(=O)=O)CC3)cc2)nc2sccc12
- EC50 [1]: 175 µM
- selectivity ratio [3]: > 1300
- CC50 at 120 h [4]: > 222 µM
- IC50 [5]: 0.239 µM
- EC50 [6]: 0.172 µM
- EC50 [9]: 42.7 µM

SMILES: Cc1cc(/C=C/C#N)cc(C)c1Oc1nc(Nc2ccc(N3CCCC(NS(N)(=O)=O)C3)cc2)nc2ccsc12 (stereo not given)
- EC50 [1]: > 218 µM
- selectivity ratio [3]: > 3630
- CC50 at 120 h [4]: > 218 µM
- IC50 [5]: 2.41 µM
- EC50 [6]: 0.059 µM
- EC50 [9]: 3.64 µM

SMILES: Cc1cc(/C=C/C#N)cc(C)c1Oc1nc(Nc2ccc(CN3CCN(S(C)(=O)=O)CC3)cc2)nc2ccsc12
- EC50 [1]: > 20.7 µM
- selectivity ratio [3]: 53
- CC50 at 120 h [4]: 20.7 µM
- IC50 [5]: 0.139 µM
- EC50 [6]: 0.391 µM
- EC50 [9]: 5.64 µM

SMILES: Cc1cc(/C=C/C#N)cc(C)c1Oc1nc(Nc2ccc(CN3CCNCC3)cc2)nc2ccsc12
- selectivity ratio [3]: 18
- CC50 at 120 h [4]: 3.97 µM
- IC50 [5]: 0.707 µM
- EC50 [6]: 0.216 µM

SMILES: Cc1cc(/C=C/C#N)cc(C)c1Oc1nc(Nc2ccc(CN3CCNCC3)cc2)nc2sccc12
- selectivity ratio [3]: 94
- CC50 at 120 h [4]: 4.03 µM
- IC50 [5]: 0.151 µM
- EC50 [6]: 0.042 µM

SMILES: Cc1cc(/C=C/C#N)cc(C)c1Oc1nc(Nc2ccc(N3CCNCC3)cc2)nc2sccc12
- selectivity ratio [3]: 8
- CC50 at 120 h [4]: 4.74 µM
- IC50 [5]: 0.849 µM
- EC50 [6]: 0.584 µM

SMILES: Cc1cc(/C=C/C#N)cc(C)c1Oc1nc(Nc2ccc(N3CCN(S(N)(=O)=O)CC3)cc2)nc2sccc12
- EC50 [1]: 196 µM
- selectivity ratio [3]: > 7790
- CC50 at 120 h [4]: > 223 µM
- IC50 [5]: 0.713 µM
- EC50 [6]: 0.028 µM
- EC50 [9]: 1.36 µM

SMILES: Cc1cc(/C=C/C#N)cc(C)c1Oc1nc(Nc2ccc(CN3CCN(S(C)(=O)=O)CC3)cc2)nc2sccc12
- EC50 [1]: 18.8 µM
- selectivity ratio [3]: 3560
- CC50 at 120 h [4]: 131 µM
- IC50 [5]: 0.103 µM
- EC50 [6]: 0.036 µM
- EC50 [9]: 1.27 µM

SMILES: Cc1cc(/C=C/C#N)cc(C)c1Oc1nc(Nc2ccc(N3CCCC(NS(N)(=O)=O)C3)cc2)nc2sccc12 (stereo not given)
- EC50 [1]: > 218 µM
- selectivity ratio [3]: > 1730
- CC50 at 120 h [4]: > 218 µM
- IC50 [5]: 4.79 µM
- EC50 [6]: 0.126 µM
- EC50 [9]: 7.53 µM

SMILES: Cc1cc(/C=C/C#N)cc(C)c1Oc1nc(Nc2ccc(N3CCNCC3)cc2)nc2ccsc12
- selectivity ratio [3]: 15
- CC50 at 120 h [4]: 5.73 µM
- IC50 [5]: 0.945 µM
- EC50 [6]: 0.387 µM

SMILES: Cc1cc(/C=C/C#N)cc(C)c1Oc1nc(Nc2ccc(N3CCCC(NS(C)(=O)=O)C3)cc2)nc2ccsc12 (stereo not given)
- EC50 [1]: > 217 µM
- selectivity ratio [3]: > 434
- CC50 at 120 h [4]: > 217 µM
- IC50 [5]: 0.775 µM
- EC50 [6]: 0.45 µM
- EC50 [9]: 43.4 µM

SMILES: Cc1cc(/C=C/C#N)cc(C)c1Oc1nc(Nc2ccc(N3CCCC(N)C3)cc2)nc2ccsc12 (stereo not given)
- selectivity ratio [3]: 5
- CC50 at 120 h [4]: 3.82 µM
- IC50 [5]: 1.58 µM
- EC50 [6]: 0.815 µM

SMILES: O=C1Nc2ccc(Cl)cc2[C@@](C#CC2CC2)(C(F)(F)F)O1 [EFAVIRENZ]
- EC50 [1]: 0.335 µM
- CC50 at 120 h [4]: > 6.33 µM
- EC50 [6]: 0.028 µM
- EC50 [9]: 0.005 µM

SMILES: Cc1cc(C#N)cc(C)c1Oc1nc(Nc2ccc(C#N)cc2)nc(N)c1Br [ETRAVIRINE]
- EC50 [1]: 0.06 µM
- CC50 at 120 h [4]: > 4.59 µM
- solubility [7]: < 1 µg/mL
- solubility [8]: < 1 µg/mL
- EC50 [9]: 0.015 µM

SMILES: Cc1ccnc2c1NC(=O)c1cccnc1N2C1CC1 [NEVIRAPINE]
- EC50 [1]: > 15 µM
- CC50 at 120 h [4]: > 15 µM
- EC50 [6]: 0.15 µM
- EC50 [9]: 5.05 µM
